Reference: ChEMBL document CHEMBL5344415, “Synthesis and Characterization of Phenylalanine Amides Active against Mycobacterium abscessus and Other Mycobacteria” (J Med Chem, 2023)
In brackets after ≈: the same amount, converted by molar mass.

Tests used:
[1] = system: Mycobacteroides abscessus; assay: Antibacterial activity against Mycobacterium abscessus ATCC 19977 expressing tomato RFP infected in human THP-1 cells assessed as bacterial growth inhibition incubated for 4 days in RPMI medium by RFP fluorescence based assay; type: functional; conditions: ATCC 19977, 96 h, time 4 day
Summary of the method: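 RFP M. abscessus washed, moved into RPMI, filtered through 5 µm and opsonised with 10 % human serum for 30 min. THP-1 cells infected at MOI 5:1 with PMA 40 ng/mL for 4 h at 37 °C, then washed. Infected cells (1x10⁵/well) given a ten-point twofold series. Incubated 4 days at 37 °C, 5 % CO₂. Cells PFA-fixed and DAPI-stained. RFP quantified by imaging. Controls were DMSO and 1.5 µM bedaquiline. Duplicate.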

[2] = system: Mycobacteroides abscessus; assay: Antibacterial activity against Mycobacterium abscessus ATCC 19977 expressing tomato RFP assessed as bacterial growth inhibition incubated for 3 days in 7H9 medium by RFP fluorescence based broth microdilution method; type: functional; conditions: ATCC 19977, 72 h, time 3 day
Summary of the method: (§1)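 Broth microdilution in 7H9 with 10 % ADS and 0.05 % Tween 80. Twofold nine-point dilution series. Inoculum 5 x 10⁵ cells/mL taken from a mid-log preculture. Incubation at 37 °C, 3 days for M. smegmatis and M. abscessus, 5 days for M. intracellulare. Read-out by RFP fluorescence (ex 544/em 590 nm). Controls were 1 % DMSO and 100 μM amikacin. MIC₉₀ from duplicates, averaged.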

[3] = system: Mycobacterium intracellulare; assay: Antibacterial activity against Mycobacterium intracellulare ATCC 35761 expressing tomato RFP assessed as bacterial growth inhibition incubated for 5 days in 7H9 medium by RFP fluorescence based broth microdilution method; type: functional; conditions: ATCC 35761, 120 h, time 5 day; summary of the method: as §1
[4] = Kinetic solubility of compound in PBS at 0.78 to 500 uM measured immediately by nephelometric method; type: physicochemical; conditions: buffer, dose 0.78-500 µM
Summary of the method: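 DMSO stocks prediluted in DMSO, then diluted 1:50 into PBS (2 % DMSO final) and read immediately by nephelometry at 0.78–500 μM; blank-corrected data fitted by segmental regression; quadruplicates from one stock.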

MCF7 = assay: Cytotoxicity against human MCF7 cells assessed as reduction in cell viability incubated for 72 hrs by SRB assay; type: toxicity, cell-based
HT-29 = assay: Cytotoxicity against human HT-29 cells assessed as reduction in cell viability incubated for 72 hrs by SRB assay; type: toxicity, cell-based
[5] = Cytotoxicity against mouse NIH3T3 cells assessed as reduction in cell viability incubated for 72 hrs by SRB assay; type: toxicity, cell-based; conditions: mouse, NIH3T3 cells
[6] = system: Mycobacterium tuberculosis; assay: Antibacterial activity against Mycobacterium tuberculosis H37Rv ATCC 27294 assessed as bacterial growth inhibition incubated for 7 days in 7H9 medium by optical density based microplate reader analysis; type: functional; conditions: H37Rv ATCC 27294, 168 h, time 7 day
Summary of the method: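 Compounds serially diluted in flat-bottom 96-well plates. Mid-log culture mixed in to a final OD₆₀₀ of 0.05. Sealed plates incubated in humidified boxes at 37 °C for 7 days with shaking at 80 rpm. Turbidity read at 600 nm. MIC₉₀ taken from dose–response curves. Two biological replicates, averaged.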

HeLa = assay: Cytotoxicity against human HeLa cells assessed as reduction in cell viability incubated for 72 hrs by SRB assay; type: toxicity, cell-based
[7] = system: Mycobacteroides abscessus; assay: Antibacterial activity against Mycobacterium abscessus Bamboo harboring inactive clarithromycin-sensitive erm41 C28 sequevar assessed as bacterial growth inhibition incubated for 3 days in 7H9 medium by optical density based method; type: functional; conditions: 72 h, time 3 day
A2780 = assay: Cytotoxicity against human A2780 cells assessed as reduction in cell viability incubated for 72 hrs by SRB assay; type: toxicity, cell-based
A-375 = assay: Cytotoxicity against human A-375 cells assessed as reduction in cell viability incubated for 72 hrs by SRB assay; type: toxicity, cell-based
[8] = system: Mycolicibacterium smegmatis; assay: Antibacterial activity against Mycobacterium smegmatis mc2 155 expressing tomato RFP assessed as bacterial growth inhibition incubated for 3 days in 7H9 medium by RFP fluorescence based broth microdilution method; type: functional; conditions: mc2 155, 72 h, time 3 day; summary of the method: as §1
[9] = system: Mycobacteroides abscessus; assay: Antibacterial activity against Mycobacterium abscessus ATCC 19977 expressing tomato RFP assessed as bacterial growth inhibition incubated for 3 days in MHII medium by RFP fluorescence based broth microdilution method; type: functional; conditions: ATCC 19977, 72 h, time 3 day
Summary of the method: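 Broth microdilution in MHII broth with 0.05 % Tween 80, against the RFP-expressing strain. Twofold nine-point dilution series. Inoculum 5 x 10⁵ cells/mL from a mid-log preculture. Incubated 3 days at 37 °C. Read-out by RFP fluorescence (ex 544/em 590 nm). Controls were 1 % DMSO and 100 μM amikacin. MIC₉₀ from duplicates, averaged.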

HEK293 = assay: Cytotoxicity against HEK293 cells assessed as reduction in cell viability incubated for 72 hrs by SRB assay; type: toxicity, cell-based, Homo sapiens

Structure (SMILES) | MIC50 [1] | MIC90 [1] | MIC90 [2] | MIC90 [3] | Kinetic_solubility [4] | EC50 (MCF7) | EC50 (HT-29) | EC50 at 72 h [5] | MIC90 [6] | EC50 (HeLa) | MIC50 [7] | MIC90 [7] | EC50 (A2780) | EC50 (A-375) | MIC90 [8] | MIC90 [9] | EC50 (HEK293)
O=C(N[C@H](Cc1ccccc1)C(=O)Nc1cc(F)ccc1N1CC[S+]([O-])CC1)c1ccccc1F | 0.39 µM (≈ 0.194 µg/mL) | 12.5 µM (≈ 6.22 µg/mL) | 3.31 µM (≈ 1.65 µg/mL) | 0.2 µM (≈ 0.0995 µg/mL) | 184 µM | > 30 µM | > 30 µM | > 30 µM | 0.78 µM (≈ 0.388 µg/mL) | > 30 µM | 0.52 µM (≈ 0.259 µg/mL) | 2 µM (≈ 0.995 µg/mL) | > 30 µM | > 30 µM | 1.56 µM (≈ 0.776 µg/mL) | 3.13 µM (≈ 1.56 µg/mL) | –
O=C(N[C@H](Cc1ccccc1)C(=O)Nc1ccccc1N1CCSCC1)c1cccs1 | 12.5 µM (≈ 5.65 µg/mL) | > 100 µM | 12.5 µM (≈ 5.65 µg/mL) | 0.78 µM (≈ 0.352 µg/mL) | 34 µM | 16.4 µM | > 30 µM | > 30 µM | 6.25 µM (≈ 2.82 µg/mL) | > 30 µM | 2.5 µM (≈ 1.13 µg/mL) | 14 µM (≈ 6.32 µg/mL) | 19.8 µM | > 30 µM | 3.13 µM (≈ 1.41 µg/mL) | 50 µM (≈ 22.6 µg/mL) | 19.1 µM
O=C(N[C@H](Cc1ccsc1)C(=O)Nc1ccccc1N1CCOCC1)c1cccs1 | 12.5 µM (≈ 5.52 µg/mL) | 50 µM (≈ 22.1 µg/mL) | 12.5 µM (≈ 5.52 µg/mL) | 1.56 µM (≈ 0.689 µg/mL) | 30 µM | > 30 µM | > 30 µM | > 30 µM | 3.13 µM (≈ 1.38 µg/mL) | > 30 µM | 2.3 µM (≈ 1.02 µg/mL) | 7 µM (≈ 3.09 µg/mL) | > 30 µM | > 30 µM | 1.56 µM (≈ 0.689 µg/mL) | 12.5 µM (≈ 5.52 µg/mL) | –
O=C(N[C@H](Cc1ccc(O)cc1)C(=O)Nc1cc(F)ccc1N1CCSCC1)c1ccccc1F | 6.25 µM (≈ 3.11 µg/mL) | 25 µM (≈ 12.4 µg/mL) | – | 0.2 µM (≈ 0.0995 µg/mL) | 58 µM | > 30 µM | > 30 µM | > 30 µM | 1.56 µM (≈ 0.776 µg/mL) | > 30 µM | 1.7 µM (≈ 0.846 µg/mL) | 15 µM (≈ 7.46 µg/mL) | > 30 µM | > 30 µM | 6.25 µM (≈ 3.11 µg/mL) | 50 µM (≈ 24.9 µg/mL) | –
O=C(N[C@H](Cc1ccccc1)C(=O)Nc1cc(F)ccc1N1CC[S+]([O-])CC1)c1cccs1 | 0.78 µM (≈ 0.379 µg/mL) | 25 µM (≈ 12.1 µg/mL) | 1.56 µM (≈ 0.758 µg/mL) | 0.05 µM (≈ 0.0243 µg/mL) | 131 µM | > 30 µM | > 30 µM | > 30 µM | 0.4 µM (≈ 0.194 µg/mL) | > 30 µM | 0.28 µM (≈ 0.136 µg/mL) | 1.9 µM (≈ 0.923 µg/mL) | > 30 µM | > 30 µM | 1.56 µM (≈ 0.758 µg/mL) | 3.13 µM (≈ 1.52 µg/mL) | –
O=C(N[C@H](Cc1ccccc1)C(=O)Nc1cc(F)ccc1N1CCSCC1)c1cccs1 | 3.13 µM (≈ 1.47 µg/mL) | > 100 µM | 25 µM (≈ 11.7 µg/mL) | 0.78 µM (≈ 0.366 µg/mL) | 37 µM | > 30 µM | > 30 µM | > 30 µM | 1.56 µM (≈ 0.733 µg/mL) | > 30 µM | 1.4 µM (≈ 0.657 µg/mL) | 14 µM (≈ 6.57 µg/mL) | > 30 µM | > 30 µM | 3.13 µM (≈ 1.47 µg/mL) | 50 µM (≈ 23.5 µg/mL) | –
O=C(N[C@H](Cc1cccs1)C(=O)Nc1ccccc1N1CC[S+]([O-])CC1)c1ccccc1F | 6.25 µM (≈ 3.04 µg/mL) | 50 µM (≈ 24.3 µg/mL) | 6.25 µM (≈ 3.04 µg/mL) | 0.2 µM (≈ 0.0971 µg/mL) | 96 µM | 28.9 µM | > 30 µM | > 30 µM | 1.56 µM (≈ 0.758 µg/mL) | > 30 µM | 1.8 µM (≈ 0.874 µg/mL) | 6.5 µM (≈ 3.16 µg/mL) | 29 µM | 29.3 µM | 1.56 µM (≈ 0.758 µg/mL) | 12.5 µM (≈ 6.07 µg/mL) | –
